{"data": "Measured values from different studies", "target": "Serine/threonine-protein kinase Nek1 (NEK1, Homo sapiens, UniProt Q96PY6)", "Sequence (Q96PY6 1-1258, as in one of the studies)": "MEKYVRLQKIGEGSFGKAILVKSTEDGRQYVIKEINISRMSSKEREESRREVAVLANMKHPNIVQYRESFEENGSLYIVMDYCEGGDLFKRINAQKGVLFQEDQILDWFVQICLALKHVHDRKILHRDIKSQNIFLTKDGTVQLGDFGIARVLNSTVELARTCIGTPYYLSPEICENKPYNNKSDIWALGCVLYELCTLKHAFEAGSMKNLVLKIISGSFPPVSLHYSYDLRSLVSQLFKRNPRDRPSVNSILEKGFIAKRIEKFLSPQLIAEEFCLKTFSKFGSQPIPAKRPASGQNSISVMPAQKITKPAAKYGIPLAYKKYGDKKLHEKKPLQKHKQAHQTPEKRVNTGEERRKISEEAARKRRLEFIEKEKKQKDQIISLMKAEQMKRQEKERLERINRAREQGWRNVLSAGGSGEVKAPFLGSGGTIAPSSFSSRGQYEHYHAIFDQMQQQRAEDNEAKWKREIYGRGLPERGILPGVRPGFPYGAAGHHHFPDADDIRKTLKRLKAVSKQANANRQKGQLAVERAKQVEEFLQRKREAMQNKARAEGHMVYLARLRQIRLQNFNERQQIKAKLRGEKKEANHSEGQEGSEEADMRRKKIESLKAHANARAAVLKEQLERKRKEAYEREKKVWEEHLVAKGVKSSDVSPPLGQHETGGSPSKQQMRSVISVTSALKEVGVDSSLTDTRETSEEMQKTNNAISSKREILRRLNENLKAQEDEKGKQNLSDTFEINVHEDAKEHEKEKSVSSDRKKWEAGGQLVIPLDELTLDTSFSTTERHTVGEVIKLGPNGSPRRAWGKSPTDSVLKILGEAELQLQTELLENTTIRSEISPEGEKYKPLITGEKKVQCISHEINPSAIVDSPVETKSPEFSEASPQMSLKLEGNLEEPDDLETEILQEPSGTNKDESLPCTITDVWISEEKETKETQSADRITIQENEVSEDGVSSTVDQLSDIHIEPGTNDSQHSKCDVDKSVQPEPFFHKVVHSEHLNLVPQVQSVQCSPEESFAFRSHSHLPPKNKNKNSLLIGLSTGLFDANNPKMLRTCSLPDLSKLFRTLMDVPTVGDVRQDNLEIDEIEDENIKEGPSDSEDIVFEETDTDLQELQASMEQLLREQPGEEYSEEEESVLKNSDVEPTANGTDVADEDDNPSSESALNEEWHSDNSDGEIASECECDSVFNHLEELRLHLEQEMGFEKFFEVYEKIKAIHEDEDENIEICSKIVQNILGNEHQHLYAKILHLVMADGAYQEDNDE", "note": "Protocols differ between the studies behind these lines."}
{"Compound": "O=C(NCCCN1CCOCC1)c1ccc(Nc2ncc(Cl)c(-c3ccc(Cl)s3)n2)cc1", "test": "binding, competition with immobilised ligand", "setting": "1 µM", "remaining binding [%]": 76}
{"Compound": "CNC(=O)Nc1ccc2c(c1)CC[C@@]21OC(=O)N(CC(=O)N(Cc2ccc(F)cc2)[C@@H](C)C(F)(F)F)C1=O", "test": "cell-free assay, competition with immobilised ligand", "setting": "1 µM", "remaining binding [%]": 100}
{"Compound": "O=C(NCC1CCOCC1)c1n[nH]cc1NC(=O)c1c(F)cccc1F", "test": "binding, competition with immobilised ligand", "setting": "1 µM", "remaining binding [%]": 100}
{"Compound": "c1cncc(-c2cccc(Nc3nccc(NC4CCCCC4)n3)c2)c1", "test": "binding, competition with immobilised ligand", "setting": "10 µM", "remaining binding [%]": 91}
{"Compound": "Cc1cnn2ncc(-c3ccnc(N(C)C)n3)c2c1", "test": "binding", "setting": "1 µM", "remaining binding [%]": 100}
{"Compound": "COc1cnc(Nc2cccc(S(N)(=O)=O)c2)nc1N1CCN(c2ccccc2)CC1", "test": "binding, competition with immobilised ligand", "setting": "1 µM", "remaining binding [%]": 92}
{"Compound": "COc1ncc2cc3ccccc3nc2c1C#N", "test": "cell-free assay, competition with immobilised ligand", "setting": "5 µM", "remaining binding [%]": 100}
{"Compound": "CN(C)C(=O)Cn1cc(-c2nc([C@@](C)(c3ccc(-c4cnc(N)nc4)cc3)C3CC3)no2)cn1", "test": "cell-free assay, competition with immobilised ligand", "setting": "1 µM", "remaining binding [%]": 100}
{"Compound": "Nc1ncc2c(n1)-c1c([nH]c3ccc(C#CC4CC4)cc13)CCCC2", "test": "binding, competition with immobilised ligand", "setting": "1 µM", "remaining binding [%]": 100}
{"Compound": "COc1ccnn2ncc(-c3ccnc(N(C)C)n3)c12", "test": "binding", "setting": "1 µM", "remaining binding [%]": 100}
{"Compound": "FC(F)(F)Oc1cccc(-c2cnc3ccc(-c4ccncc4)nn23)c1", "test": "cell-free assay, competition with immobilised ligand", "setting": "5 µM", "remaining binding [%]": 78}
{"Compound": "Cn1nc(C(=O)NCc2ccc(C(=O)O)cc2)cc1-c1ccc2[nH]ccc2c1", "test": "cell-free assay, competition with immobilised ligand", "setting": "0.1 µM", "remaining binding [%]": 100}
{"Compound": "CN(CCCC(F)(F)F)c1nccc(-c2cnn3ncccc23)n1", "test": "binding", "setting": "1 µM", "remaining binding [%]": 100}
{"Compound": "O=C(c1ccc(Nc2nccc(-c3cc4ccccc4s3)n2)cc1)N1CCC(N2CCCC2)CC1", "test": "binding, competition with immobilised ligand", "setting": "1 µM", "remaining binding [%]": 31}
{"Compound": "N[C@@H]1CCN(c2nccc(-c3cnn4ncccc34)n2)C1", "test": "binding", "setting": "1 µM", "remaining binding [%]": 100}
{"Compound": "O=C(NCc1ncc(C(F)(F)F)cc1Cl)c1ccc2c(c1)C1(CCS(=O)(=O)CC1)[C@H](C1CC1)N2S(=O)(=O)c1ccc(F)cc1", "test": "cell-free assay, competition with immobilised ligand", "setting": "1 µM", "remaining binding [%]": 100}
{"Compound": "Cc1cnc(Nc2ccc(C(=O)N3CCC(N4CCCC4)CC3)cc2)nc1-c1cc2ccccc2s1", "test": "binding, competition with immobilised ligand", "setting": "1 µM", "remaining binding [%]": 18}
{"Compound": "O=C(N[C@H]1CCCCC/C=C\\C2C[C@@]2(C(=O)O)NC(=O)[C@@H]2C[C@@H](Oc3ccncc3)CN2C1=O)OC1CCCC1 (stereo partly shown)", "test": "binding, competition with immobilised ligand", "setting": "1 µM", "remaining binding [%]": 100}
{"Compound": "C[C@@H]1CCN(c2nccc(-c3cnn4ncccc34)n2)C1", "test": "binding", "setting": "1 µM", "remaining binding [%]": 100}
{"Compound": "Cn1cc(Cl)c2c(Oc3c(F)cc(Nc4cc(Cl)nc(N)n4)cc3F)ccnc21", "test": "cell-free assay, competition with immobilised ligand", "setting": "0.1 µM", "remaining binding [%]": 100}
{"Compound": "F[C@@H]1CCN(c2nccc(-c3cnn4ncccc34)n2)C1", "test": "binding", "setting": "1 µM", "remaining binding [%]": 100}
{"Compound": "CNC(=O)[C@@H]1CC[C@@H](n2c(-c3ccc4cnccc4c3)nc3ccc(C(=O)NCc4cccc(C(N)=O)c4)cc32)C1", "test": "binding, competition with immobilised ligand", "setting": "1 µM", "remaining binding [%]": 100}
